Source: ChEMBL document CHEMBL4043093, “2-Oxo-3, 4-dihydropyrimido[4, 5-d]pyrimidinyl derivatives as new irreversible pan fibroblast growth factor receptor (FGFR) inhibitors” (Eur J Med Chem, 2017)

Legend:
[1] = tested on: Epidermal growth factor receptor (Homo sapiens), P00533 [G719S]; assay: Inhibition of human partial length EGFR G719S mutant (R669 to V1011 residues) expressed in Escherichia coli BL21 assessed as residual activity at 1000 nM after 30 mins by Kinomescan method relative to control
Outline: (§1)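 KINOMEscan binding panel of 456 kinases, with the test compound at a single concentration of 1 µM. Read-out is Percent Control.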

[2] = biological target: Membrane-associated tyrosine- and threonine-specific cdc2-inhibitory kinase (Homo sapiens) (UniProt Q99640); assay: Inhibition of wild-type human partial length PKMYT1 (A88 to G366 residues) expressed in Escherichia coli BL21 assessed as residual activity at 1000 nM after 30 mins by Kinomescan method relative to control
[3] = biological target: Dual specificity protein kinase CLK4 (Homo sapiens) (UniProt Q9HAZ1); assay: Inhibition of wild-type human partial length CLK4 (R135 to K481 residues) expressed in Escherichia coli BL21 assessed as residual activity at 1000 nM after 30 mins by Kinomescan method relative to control
[4] = biological target: Serine/threonine-protein kinase MRCK gamma (Homo sapiens) (UniProt Q6DT37); assay: Inhibition of wild-type human partial length DMPK2 (S46 to S408 residues) expressed in Escherichia coli BL21 assessed as residual activity at 1000 nM after 30 mins by Kinomescan method relative to control
[5] = biological target: MAP/microtubule affinity-regulating kinase 4 (Homo sapiens) (UniProt Q96L34); assay: Inhibition of wild-type human partial length MARK4 (K29 to G340 residues) expressed in Escherichia coli BL21 assessed as residual activity at 1000 nM after 30 mins by Kinomescan method relative to control
[6] = biological target: Mitogen-activated protein kinase kinase kinase kinase 4 (Homo sapiens) (UniProt O95819); assay: Inhibition of wild-type human partial length MAP4K4 (M1 to R310 residues) expressed in Escherichia coli BL21 assessed as residual activity at 1000 nM after 30 mins by Kinomescan method relative to control
[7] = biological target: Wee1-like protein kinase (Homo sapiens) (UniProt P30291); assay: Inhibition of wild-type human partial length WEE1 (M291 to K575 residues) expressed in Escherichia coli BL21 assessed as residual activity at 1000 nM after 30 mins by Kinomescan method relative to control
[8] = biological target: SNF-related serine/threonine-protein kinase (Homo sapiens) (UniProt Q9NRH2); assay: Inhibition of wild-type human partial length SNRK (M1 to E339 residues) expressed in HEK293 cells assessed as residual activity at 1000 nM after 30 mins by Kinomescan method relative to control; format: cell-based
[9] = biological target: Activin receptor type-2B (Homo sapiens) (UniProt Q13705); assay: Inhibition of wild-type human ACVR2B (H169 to D504 residues) expressed in Escherichia coli BL21 assessed as residual activity at 1000 nM after 30 mins by Kinomescan method relative to control
Activin receptor type-2B (Homo sapiens), sequence (Q13705 whole entry, the tested form may be a part): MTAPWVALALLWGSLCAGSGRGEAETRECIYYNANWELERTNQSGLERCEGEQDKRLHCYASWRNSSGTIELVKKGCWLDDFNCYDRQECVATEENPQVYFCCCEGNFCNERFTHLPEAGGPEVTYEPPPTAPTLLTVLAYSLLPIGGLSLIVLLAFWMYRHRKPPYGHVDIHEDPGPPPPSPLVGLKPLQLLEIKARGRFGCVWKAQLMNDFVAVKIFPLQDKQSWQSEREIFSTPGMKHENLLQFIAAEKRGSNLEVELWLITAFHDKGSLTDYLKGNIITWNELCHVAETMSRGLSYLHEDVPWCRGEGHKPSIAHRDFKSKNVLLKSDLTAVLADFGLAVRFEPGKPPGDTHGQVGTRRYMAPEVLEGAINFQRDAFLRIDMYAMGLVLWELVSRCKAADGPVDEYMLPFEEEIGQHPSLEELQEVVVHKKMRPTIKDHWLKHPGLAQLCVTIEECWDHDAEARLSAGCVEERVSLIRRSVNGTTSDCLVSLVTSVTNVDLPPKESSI
Outline: (§2)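 Single-point screen at a fixed 1 µM, run within a 456-kinase DiscoveRx KINOMEscan panel. Each kinase's read-out is Percent Control, i.e. signal relative to a control without compound. Hits were scored by a Percent Control < 35 cut-off, and an S(35) selectivity score was calculated across the non-mutant kinases.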

[10] = biological target: Tyrosine-protein kinase JAK2 (Homo sapiens) (UniProt O60674); assay: Inhibition of wild-type human partial length JAK2 JH1 catalytic domain (A829 to G1132 residues) expressed in HEK293 cells assessed as residual activity at 1000 nM after 30 mins by Kinomescan method relative to control; format: cell-based
Tyrosine-protein kinase JAK2 (Homo sapiens), sequence (O60674 whole entry, the tested form may be a part): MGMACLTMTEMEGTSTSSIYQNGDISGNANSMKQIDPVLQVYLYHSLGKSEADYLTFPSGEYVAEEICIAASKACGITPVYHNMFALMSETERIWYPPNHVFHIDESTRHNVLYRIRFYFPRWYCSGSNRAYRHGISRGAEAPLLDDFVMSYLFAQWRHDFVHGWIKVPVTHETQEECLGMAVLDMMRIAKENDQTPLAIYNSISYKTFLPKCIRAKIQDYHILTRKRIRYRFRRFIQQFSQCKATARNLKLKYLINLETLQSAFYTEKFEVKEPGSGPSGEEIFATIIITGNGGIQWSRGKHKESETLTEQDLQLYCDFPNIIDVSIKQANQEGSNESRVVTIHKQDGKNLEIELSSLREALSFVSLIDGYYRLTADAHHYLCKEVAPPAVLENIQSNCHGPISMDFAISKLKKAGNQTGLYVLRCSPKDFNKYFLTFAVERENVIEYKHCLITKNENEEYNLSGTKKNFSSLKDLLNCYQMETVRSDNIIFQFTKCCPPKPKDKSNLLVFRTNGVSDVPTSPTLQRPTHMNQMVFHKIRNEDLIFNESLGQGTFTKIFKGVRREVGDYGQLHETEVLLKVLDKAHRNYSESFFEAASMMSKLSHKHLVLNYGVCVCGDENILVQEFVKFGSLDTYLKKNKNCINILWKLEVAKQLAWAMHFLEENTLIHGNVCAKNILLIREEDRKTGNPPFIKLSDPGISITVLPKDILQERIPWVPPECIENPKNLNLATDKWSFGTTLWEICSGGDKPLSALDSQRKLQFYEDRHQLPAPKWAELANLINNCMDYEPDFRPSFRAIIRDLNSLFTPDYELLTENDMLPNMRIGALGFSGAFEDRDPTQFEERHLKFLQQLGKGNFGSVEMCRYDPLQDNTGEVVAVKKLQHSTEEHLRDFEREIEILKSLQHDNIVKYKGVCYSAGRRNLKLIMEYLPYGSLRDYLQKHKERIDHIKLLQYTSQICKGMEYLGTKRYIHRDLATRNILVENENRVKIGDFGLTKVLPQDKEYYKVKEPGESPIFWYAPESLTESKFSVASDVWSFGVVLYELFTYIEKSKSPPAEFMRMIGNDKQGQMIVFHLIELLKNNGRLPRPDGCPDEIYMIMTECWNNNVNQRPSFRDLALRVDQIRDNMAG

[11] = biological target: Testis-specific serine/threonine-protein kinase 3 (Homo sapiens) (UniProt Q96PN8); assay: Inhibition of wild-type human full length TSSK3 (M1 to T268 residues) expressed in HEK293 cells assessed as residual activity at 1000 nM after 30 mins by Kinomescan method relative to control; format: cell-based
[12] = biological target: Serine/threonine-protein kinase DCLK2 (Homo sapiens) (UniProt Q8N568); assay: Inhibition of wild-type human partial length DCAMKL2 (K273 to V664 residues) expressed in Escherichia coli BL21 assessed as residual activity at 1000 nM after 30 mins by Kinomescan method relative to control
Serine/threonine-protein kinase DCLK2 (Homo sapiens), sequence (Q8N568 whole entry, the tested form may be a part): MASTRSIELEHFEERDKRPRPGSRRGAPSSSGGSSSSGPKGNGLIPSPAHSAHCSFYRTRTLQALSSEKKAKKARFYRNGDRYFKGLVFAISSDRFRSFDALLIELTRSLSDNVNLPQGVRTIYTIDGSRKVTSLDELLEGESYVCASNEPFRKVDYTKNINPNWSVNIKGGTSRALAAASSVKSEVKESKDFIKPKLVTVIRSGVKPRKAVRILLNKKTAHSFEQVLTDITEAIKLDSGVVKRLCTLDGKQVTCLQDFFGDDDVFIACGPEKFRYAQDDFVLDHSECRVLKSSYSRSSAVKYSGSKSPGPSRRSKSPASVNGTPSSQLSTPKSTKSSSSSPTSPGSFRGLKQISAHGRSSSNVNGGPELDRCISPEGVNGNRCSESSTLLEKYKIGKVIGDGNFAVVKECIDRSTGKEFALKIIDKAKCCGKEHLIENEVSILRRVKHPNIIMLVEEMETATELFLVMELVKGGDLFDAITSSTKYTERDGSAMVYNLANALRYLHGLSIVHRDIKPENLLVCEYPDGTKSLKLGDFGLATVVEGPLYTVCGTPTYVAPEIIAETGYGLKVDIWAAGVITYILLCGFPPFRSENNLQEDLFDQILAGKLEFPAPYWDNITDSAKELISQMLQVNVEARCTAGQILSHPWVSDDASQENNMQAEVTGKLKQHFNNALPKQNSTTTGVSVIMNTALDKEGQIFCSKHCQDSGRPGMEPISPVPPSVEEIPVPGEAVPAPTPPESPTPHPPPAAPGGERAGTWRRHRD

[13] = species: Homo sapiens; assay: Inhibition of human partial length FLT3 ITD/D835V double mutant expressed in Escherichia coli BL21 assessed as residual activity at 1000 nM after 30 mins by Kinomescan method relative to control; outline: as §1
[14] = biological target: Beta-adrenergic receptor kinase 1 (Homo sapiens) (UniProt P25098); assay: Inhibition of wild-type human full length GRK2 (M1 to L689 residues) expressed in HEK293 cells assessed as residual activity at 1000 nM after 30 mins by Kinomescan method relative to control; format: cell-based
Beta-adrenergic receptor kinase 1 (Homo sapiens), sequence (P25098 whole entry, the tested form may be a part): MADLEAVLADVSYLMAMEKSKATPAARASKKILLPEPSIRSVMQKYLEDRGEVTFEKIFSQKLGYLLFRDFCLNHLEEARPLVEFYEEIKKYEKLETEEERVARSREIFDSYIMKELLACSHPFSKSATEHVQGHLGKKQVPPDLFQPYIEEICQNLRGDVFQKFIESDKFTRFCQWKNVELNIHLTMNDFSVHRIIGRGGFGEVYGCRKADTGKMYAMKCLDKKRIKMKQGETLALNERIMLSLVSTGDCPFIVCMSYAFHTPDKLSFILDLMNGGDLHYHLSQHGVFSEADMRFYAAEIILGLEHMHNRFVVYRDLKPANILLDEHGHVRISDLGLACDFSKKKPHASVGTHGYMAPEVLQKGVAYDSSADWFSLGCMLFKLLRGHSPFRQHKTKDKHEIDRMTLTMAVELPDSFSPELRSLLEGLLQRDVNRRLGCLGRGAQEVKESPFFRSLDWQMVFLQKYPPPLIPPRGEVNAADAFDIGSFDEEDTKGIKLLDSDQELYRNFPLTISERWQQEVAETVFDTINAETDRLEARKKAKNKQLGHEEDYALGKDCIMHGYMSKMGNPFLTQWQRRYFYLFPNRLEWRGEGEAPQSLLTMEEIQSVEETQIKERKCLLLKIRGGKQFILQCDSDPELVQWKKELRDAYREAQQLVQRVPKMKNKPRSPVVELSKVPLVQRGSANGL
Outline: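 Single-concentration screen at 1 µM across a 456-kinase KINOMEscan panel. The read-out is Percent Control for each kinase.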

[15] = biological target: Serine/threonine-protein kinase PAK 5 (Homo sapiens) (UniProt Q9P286); assay: Inhibition of wild-type human partial length PAK7 (Y400 to H719 residues) expressed in Escherichia coli BL21 assessed as residual activity at 1000 nM after 30 mins by Kinomescan method relative to control
[16] = biological target: Calcium/calmodulin-dependent protein kinase type 1D (Homo sapiens) (UniProt Q8IU85); assay: Inhibition of wild-type human partial length CAMK1D (M1 to K299 residues) expressed in Escherichia coli BL21 assessed as residual activity at 1000 nM after 30 mins by Kinomescan method relative to control
Calcium/calmodulin-dependent protein kinase type 1D (Homo sapiens), sequence (Q8IU85 whole entry, looked up, the tested form may be a part): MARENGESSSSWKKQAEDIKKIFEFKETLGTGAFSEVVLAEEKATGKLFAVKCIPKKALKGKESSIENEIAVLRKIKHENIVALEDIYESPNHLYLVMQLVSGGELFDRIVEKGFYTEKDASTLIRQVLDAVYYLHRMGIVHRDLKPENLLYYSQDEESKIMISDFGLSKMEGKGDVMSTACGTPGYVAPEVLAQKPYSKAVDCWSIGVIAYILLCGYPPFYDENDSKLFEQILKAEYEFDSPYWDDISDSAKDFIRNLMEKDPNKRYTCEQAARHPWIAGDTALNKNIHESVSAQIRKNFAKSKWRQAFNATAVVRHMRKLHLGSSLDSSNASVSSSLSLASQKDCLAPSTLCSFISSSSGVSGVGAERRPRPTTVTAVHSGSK

[17] = biological target: Mitogen-activated protein kinase kinase kinase 1 (Homo sapiens) (UniProt Q13233); assay: Inhibition of wild-type human partial length MAP3K1 (L1202 to W1512 residues) expressed in HEK293 cells assessed as residual activity at 1000 nM after 30 mins by Kinomescan method relative to control; format: cell-based
[18] = biological target: Insulin receptor (Homo sapiens) (UniProt P06213); assay: Inhibition of wild-type human partial length INSR (P997 to E1318 residues) expressed in HEK293 cells assessed as residual activity at 1000 nM after 30 mins by Kinomescan method relative to control; format: cell-based
Insulin receptor (Homo sapiens), sequence (P06213 28-758 limits assumed): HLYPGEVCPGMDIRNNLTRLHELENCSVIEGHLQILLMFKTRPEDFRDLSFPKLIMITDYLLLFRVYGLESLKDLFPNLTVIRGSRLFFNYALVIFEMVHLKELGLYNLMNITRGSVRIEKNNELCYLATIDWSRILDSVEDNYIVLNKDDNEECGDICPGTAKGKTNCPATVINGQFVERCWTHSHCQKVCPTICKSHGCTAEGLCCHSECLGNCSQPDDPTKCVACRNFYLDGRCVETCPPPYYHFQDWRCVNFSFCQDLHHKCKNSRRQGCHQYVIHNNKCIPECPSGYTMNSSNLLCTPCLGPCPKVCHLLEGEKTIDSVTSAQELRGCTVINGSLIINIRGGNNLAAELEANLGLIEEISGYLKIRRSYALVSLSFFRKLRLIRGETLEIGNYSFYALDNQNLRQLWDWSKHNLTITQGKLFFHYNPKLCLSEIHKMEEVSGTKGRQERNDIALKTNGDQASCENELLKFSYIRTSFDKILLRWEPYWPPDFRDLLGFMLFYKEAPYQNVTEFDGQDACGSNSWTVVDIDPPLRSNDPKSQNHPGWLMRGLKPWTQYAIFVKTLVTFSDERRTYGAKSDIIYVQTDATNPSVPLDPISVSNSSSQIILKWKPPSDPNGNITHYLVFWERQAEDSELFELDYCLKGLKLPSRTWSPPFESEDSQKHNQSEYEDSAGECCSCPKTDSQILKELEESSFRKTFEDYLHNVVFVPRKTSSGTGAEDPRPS
Insulin receptor (Homo sapiens), sequence (P06213 763-1382 limits assumed): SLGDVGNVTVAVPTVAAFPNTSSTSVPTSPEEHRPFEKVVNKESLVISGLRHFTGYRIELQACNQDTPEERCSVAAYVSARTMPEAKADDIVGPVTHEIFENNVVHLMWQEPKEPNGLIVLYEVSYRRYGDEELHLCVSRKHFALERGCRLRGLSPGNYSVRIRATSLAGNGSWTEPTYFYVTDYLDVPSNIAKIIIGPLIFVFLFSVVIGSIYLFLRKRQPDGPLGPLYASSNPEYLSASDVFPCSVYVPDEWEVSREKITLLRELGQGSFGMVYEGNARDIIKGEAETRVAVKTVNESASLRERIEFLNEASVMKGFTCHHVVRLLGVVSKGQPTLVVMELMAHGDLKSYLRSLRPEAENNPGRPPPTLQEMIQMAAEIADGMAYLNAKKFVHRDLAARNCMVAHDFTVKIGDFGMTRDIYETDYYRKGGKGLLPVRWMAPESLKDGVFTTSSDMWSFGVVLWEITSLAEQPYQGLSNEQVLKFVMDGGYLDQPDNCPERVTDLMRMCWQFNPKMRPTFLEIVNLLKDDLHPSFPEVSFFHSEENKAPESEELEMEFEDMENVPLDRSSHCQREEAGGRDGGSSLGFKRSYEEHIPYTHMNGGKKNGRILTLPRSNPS

[19] = biological target: Calcium/calmodulin-dependent protein kinase kinase 2 (Homo sapiens) (UniProt Q96RR4); assay: Inhibition of wild-type human partial length CAMKK2 (D65 to V471 residues) expressed in Escherichia coli BL21 assessed as residual activity at 1000 nM after 30 mins by Kinomescan method relative to control
[20] = biological target: Tyrosine-protein kinase BTK (Homo sapiens) (UniProt Q06187); assay: Inhibition of wild-type human full length BTK (M1 to S659 residues) expressed in HEK293 cells assessed as residual activity at 1000 nM after 30 mins by Kinomescan method relative to control; format: cell-based; outline: as §2
[21] = tested on: Tyrosine-protein kinase ABL1 (Homo sapiens), P00519 [F317L]; assay: Inhibition of human non-phosphorylated ABL1 F317L mutant (S229 to K512 residues) expressed in HEK293 cells assessed as residual activity at 1000 nM after 30 mins by Kinomescan method relative to control; format: cell-based; outline: as §1

Compound: COc1cc(OC)c(Cl)c(N2Cc3cnc(Nc4ccc(F)cc4)nc3N(C3CCN(C(=O)/C=C/CN(C)C)CC3)C2=O)c1Cl
- Activity [1]: 87%
- Activity [2]: 100%
- Activity [3]: 93%
- Activity [4]: 100%
- Activity [5]: 87%
- Activity [6]: 100%
- Activity [7]: 100%
- Activity [8]: 100%
- Activity [9]: 98%
- Activity [10]: 100%
- Activity [11]: 100%
- Activity [12]: 73%
- Activity [13]: 98%
- Activity [14]: 87%
- Activity [15]: 88%
- Activity [16]: 87%
- Activity [17]: 100%
- Activity [18]: 87%
- Activity [19]: 99%
- Activity [20]: 99%
- Activity [21]: 96%
